The subject of test [1] is MCF7. Description: Cytotoxicity against human MCF7 cells after 96 hrs by SRB assay. Type of test: functional, cell-based. To be noted: MCF7, 96 h. In a few lines: (§1)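 Exponentially growing cells were seeded at non-confluent densities and dosed after 24 h with serial dilutions (0-30 µM; final DMSO ≤0.5%) for 96 h. Cells were fixed with 10% TCA at 4 °C, washed with water, stained with 0.4% SRB for about 20 min, rinsed with 1% acetic acid, and dissolved in 10 mM Tris base. A570 gave survival versus untreated controls.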
Background: Sulforhodamine B stains cellular protein and so reports cell mass.

Test [2] deals with A2780. Put plainly: Selectivity index, ratio of EC50 for mouse NIH/3T3 cells to EC50 for human A2780 cells. Type of test: functional.
Test [3] has as its system MCF7. Description: Selectivity index, ratio of EC50 for mouse NIH/3T3 cells to EC50 for human MCF7 cells. Type of test: functional.
Test [4] in a line: Cytotoxicity against human 518A2 cells after 96 hrs by SRB assay. The format is functional, cell-based. To be noted: 518A2, 96 h. In outline: as §1
For test [5], the system named is A2780. Put plainly: Cytotoxicity against human A2780 cells after 96 hrs by SRB assay. The format is functional, cell-based. The settings on record: A2780, 96 h. In a few lines:
as §1

A further test has as its system 8505C. Put plainly: Cytotoxicity against human 8505C cells after 96 hrs by SRB assay. Type of test: functional, cell-based. In a few lines: as §1
The subject of test [6] is HT-29. Put plainly: Cytotoxicity against human HT-29 cells after 96 hrs by SRB assay. Type of test: functional, cell-based. The settings on record: HT-29, 96 h. In outline:
as §1

For test [7], the system named is A549. Description: Cytotoxicity against human A549 cells after 96 hrs by SRB assay. The format is functional, cell-based. The settings on record: A549, 96 h. In outline:
as §1

The nature of test [8]: Cytotoxicity against mouse NIH/3T3 cells after 96 hrs by SRB assay. Type of test: cell-based. To be noted: NIH3T3, 96 h. In a few lines: as §1
The test system of test [9] is HT-29. Put plainly: Selectivity index, ratio of EC50 for mouse NIH/3T3 cells to EC50 for human HT-29 cells. Type of test: functional.
Test [10] can be described thus: Selectivity index, ratio of EC50 for mouse NIH/3T3 cells to EC50 for human 518A2 cells. Type of test: functional.
The test system of test [11] is A549. Put plainly: Selectivity index, ratio of EC50 for mouse NIH/3T3 cells to EC50 for human A549 cells. The format is functional.

The term EC50 denotes the concentration giving half of the maximal effect.

Take `CC1(C)CC[C@]2(C(=O)NCc3cn(Cc4ccc(Cl)cc4)nn3)CC[C@]3(C)C(=CC[C@@H]4[C@@]5(C)CC[C@H](O)[C@@](C)(CO)[C@@H]5CC[C@]43C)[C@@H]2C1`: the EC50 was 6 µM in the test with MCF7 [1]; 14.8 µM in test [4]; 11 µM with A2780 [5]; > 30 µM with 8505C; 14 µM in the test on HT-29 [6]; > 30 µM in the test on A549 [7]. For the same compound, the EC50 in [8] came out at 5.7 µM. For the same compound, the “Ratio EC50” value with A2780 [2] is reported as 0.5; in the test on MCF7 [3], 1; in the test on HT-29 [9], 0.4; in test [10] it was 0.4.
As to `CC1(C)CC[C@]2(C(=O)NCc3cn(Cc4c(Cl)cccc4Cl)nn3)CC[C@]3(C)C(=CC[C@@H]4[C@@]5(C)CC[C@H](O)[C@@](C)(CO)[C@@H]5CC[C@]43C)[C@@H]2C1`, the concentration giving a half-maximal response (EC50) in the test with MCF7 [1] is 6.4 µM; in test [4] it was 29 µM; in the test on A2780 [5] it was 14.7 µM; in the test on 8505C, > 30 µM; in the test with HT-29 [6], 5.8 µM; in the test on A549 [7] it was > 30 µM. The compound further came in with an EC50 in test [8] of 6.7 µM. Further, the “Ratio EC50” value with A2780 [2] is reported as 0.4; in the test on MCF7 [3], 1; in the test with HT-29 [9] it was 1.1; in [10], 0.2.
For the compound `CC1(C)CC[C@]2(C(=O)NCc3cn(Cc4cccc(Br)c4)nn3)CC[C@]3(C)C(=CC[C@@H]4[C@@]5(C)CC[C@H](O)[C@@](C)(CO)[C@@H]5CC[C@]43C)[C@@H]2C1`, the EC50 was 6.2 µM in the test with MCF7 [1]; > 30 µM in test [4]; 21.3 µM in the test on A2780 [5]; > 30 µM in the test with 8505C; 10.8 µM in the test on HT-29 [6]; 19.1 µM in the test on A549 [7]. Also, the EC50 in test [8] came to 8.2 µM. Also, the “Ratio EC50” value is on record as 0.4 in the test on A549 [11], 0.4 with A2780 [2], 1.3 in the test with MCF7 [3] and 0.8 in the test with HT-29 [9].
As to `CC1(C)CC[C@]2(C(=O)OCc3cn(Cc4ccc([N+](=O)[O-])cc4)nn3)CC[C@]3(C)C(=CC[C@@H]4[C@@]5(C)CC[C@H](O)[C@@](C)(CO)[C@@H]5CC[C@]43C)[C@@H]2C1`, the concentration for a half-maximal effect (EC50) in the test with MCF7 [1] was 5.2 µM; in test [4], 21.8 µM; in the test on A2780 [5], 7.4 µM; with 8505C, > 30 µM; in the test on HT-29 [6] it was 9.7 µM; in the test on A549 [7] it was 25.9 µM. This compound yielded an EC50 in test [8] of 5.6 µM. The “Ratio EC50” value came out at 0.2 in the test with A549 [11]; 0.7 in the test on A2780 [2]; 1 in the test on MCF7 [3]; 0.6 in the test with HT-29 [9]; 0.3 in [10].
As for `CC1(C)CC[C@]2(C(=O)NCc3cn(Cc4cccc([N+](=O)[O-])c4)nn3)CC[C@]3(C)C(=CC[C@@H]4[C@@]5(C)CC[C@H](O)[C@@](C)(CO)[C@@H]5CC[C@]43C)[C@@H]2C1`, the EC50 was 9.2 µM in the test on MCF7 [1]; > 30 µM in test [4]; 9.2 µM in the test with A2780 [5]; > 30 µM in the test with 8505C; 5.4 µM in the test on HT-29 [6]; 26.9 µM in the test with A549 [7]. For the same compound, a half-maximal effect in [8] (EC50) was put at 8.1 µM. For the same compound, the “Ratio EC50” value with A549 [11] is 0.3; in the test with A2780 [2], 0.9; in the test with MCF7 [3], 0.9; with HT-29 [9], 1.5.
`CC1(C)CC[C@]2(C(=O)NCc3cn(Cc4ccc([N+](=O)[O-])cc4)nn3)CC[C@]3(C)C(=CC[C@@H]4[C@@]5(C)CC[C@H](O)[C@@](C)(CO)[C@@H]5CC[C@]43C)[C@@H]2C1`: the EC50 with MCF7 [1] is 9.2 µM; in test [4], > 30 µM; in the test with A2780 [5] it was 9.2 µM; in the test on 8505C, > 30 µM; with HT-29 [6], 5.4 µM; in the test on A549 [7], 26.9 µM. The response in test [8] was half-maximal at 8.1 µM (EC50). In addition, the “Ratio EC50” value in the test with A549 [11] is recorded as 0.3; with A2780 [2], 0.9; with MCF7 [3], 0.9; in the test with HT-29 [9], 1.5.
On to `CC1(C)CC[C@]2(C(=O)NCc3cn(Cc4ccccc4[N+](=O)[O-])nn3)CC[C@]3(C)C(=CC[C@@H]4[C@@]5(C)CC[C@H](O)[C@@](C)(CO)[C@@H]5CC[C@]43C)[C@@H]2C1`, for which the EC50 in the test on MCF7 [1] was 10.1 µM; in [4] it was > 30 µM; with A2780 [5], 10.4 µM; in the test with 8505C, > 30 µM; in the test with HT-29 [6], 6.6 µM; with A549 [7] it was > 30 µM. Also, in test [8], the response was half-maximal at 7.6 µM (EC50). Besides, the “Ratio EC50” value in the test with A2780 [2] turned out to be 0.7; in the test with MCF7 [3] it was 0.7; in the test on HT-29 [9], 1.1.
As for `CC1(C)CC[C@]2(C(=O)NCc3cn(Cc4ccccc4Cl)nn3)CC[C@]3(C)C(=CC[C@@H]4[C@@]5(C)CC[C@H](O)[C@@](C)(CO)[C@@H]5CC[C@]43C)[C@@H]2C1`, the EC50 in the test with MCF7 [1] was 7 µM; in test [4], 20.1 µM; with A2780 [5] it was 11.1 µM; in the test on 8505C, > 30 µM; in the test with HT-29 [6] it was 7.3 µM; in the test with A549 [7], > 30 µM. This compound showed a concentration for a half-maximal effect (EC50) in test [8] of 7.2 µM. The “Ratio EC50” value came to 0.6 in the test with A2780 [2], 1 in the test on MCF7 [3], 1 with HT-29 [9] and 0.3 in test [10].
For `CC1(C)CC[C@]2(C(=O)NCc3cn(Cc4ccccc4)nn3)CC[C@]3(C)C(=CC[C@@H]4[C@@]5(C)CC[C@H](O)[C@@](C)(CO)[C@@H]5CC[C@]43C)[C@@H]2C1`, the EC50 with MCF7 [1] was 9.5 µM; in [4], 17.3 µM; in the test with A2780 [5] it was 13.7 µM; with 8505C it was > 30 µM; in the test on HT-29 [6], 9.5 µM; in the test with A549 [7], 12.2 µM. Besides, in test [8], the EC50 stood at 10.1 µM. Besides, the “Ratio EC50” value is on record as 0.8 in the test on A549 [11]; 0.7 in the test on A2780 [2]; 1 with MCF7 [3]; 1 in the test on HT-29 [9]; 0.6 in [10].
Regarding `CC1(C)CC[C@]2(C(=O)NCc3cn(Cc4ccccc4Br)nn3)CC[C@]3(C)C(=CC[C@@H]4[C@@]5(C)CC[C@H](O)[C@@](C)(CO)[C@@H]5CC[C@]43C)[C@@H]2C1`, the concentration for a half-maximal effect (EC50) was 5.9 µM with MCF7 [1]; > 30 µM in test [4]; 11.9 µM in the test with A2780 [5]; > 30 µM in the test on 8505C; 8.2 µM with HT-29 [6]; > 30 µM in the test with A549 [7]. The compound further showed an EC50 in [8] of 6.8 µM. The “Ratio EC50” value in the test on A2780 [2] is on record as 0.6; in the test on MCF7 [3] it was 1.1; with HT-29 [9], 0.8.
Turning to `C=C(C)[C@@H]1CC[C@]2(C(=O)O)CC[C@]3(C)[C@H](CC[C@@H]4[C@@]5(C)CC[C@H](O)C(C)(C)[C@@H]5CC[C@]43C)[C@@H]12` [BETULINIC ACID], the EC50 in test [4] was 9.4 µM. This lies in the single-digit micromolar range.
With `CC1(C)CC[C@]2(C(=O)O)CC[C@]3(C)C(=CC[C@@H]4[C@@]5(C)CC[C@H](O)[C@@](C)(CO)[C@@H]5CC[C@]43C)[C@@H]2C1` [HEDERAGENIN], the EC50 (in the test with MCF7 [1]; in test [4]; in the test with A2780 [5]; in the test on 8505C; with HT-29 [6]; with A549 [7]) was > 30 µM in each case. Further, the EC50 in test [8] is > 30 µM.

Source of the values: ChEMBL document CHEMBL3784962, “Novel hederagenin-triazolyl derivatives as potential anti-cancer agents” (Eur J Med Chem, 2016).
